# TAAR1 antag = antagonists of human TAAR1 | CHO RD-HGA16 TAAR1, Fluo-8 calcium fluorescence, antagonist | inhibition, % at 3 µM | 360,000 compounds, 1.5% hits | AID 624466;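 active means inhibition above a per-plate cutoff, the mean inhibition of test compounds on that plate plus 3 SD, cut at about 49% in these data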
# Target sequence (Q96RJ0 whole entry, looked up): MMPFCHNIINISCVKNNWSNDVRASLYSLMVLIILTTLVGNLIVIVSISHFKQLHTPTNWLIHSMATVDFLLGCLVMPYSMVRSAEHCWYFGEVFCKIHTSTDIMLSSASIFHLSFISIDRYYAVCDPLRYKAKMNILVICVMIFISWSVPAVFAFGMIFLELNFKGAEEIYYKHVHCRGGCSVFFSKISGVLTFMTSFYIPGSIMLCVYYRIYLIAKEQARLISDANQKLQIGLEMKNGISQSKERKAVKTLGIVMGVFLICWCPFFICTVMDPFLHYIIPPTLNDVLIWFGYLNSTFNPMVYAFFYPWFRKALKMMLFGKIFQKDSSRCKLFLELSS
#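 Test system: CHO RD-HGA16 cells bearing hTAAR1 | Reagent: β-PEA, EC80 | Compound dosing: 3 µM, single point | Schedule: Dye loading 75 min at 37 °C, then 30 min room temperature | Signal: Calcium fluorescence with Fluo-8 | Evaluation: Percent inhibition of PEA-evoked calcium signal, max/basal emission ratio | Control set: DMSO-only wells and EC80 β-PEA-stimulated wells | Repeats: Singlicate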
# GalR3 antagonist = antagonists of human GalR3; HEK293 GalR3-CNG cAMP membrane potential fluorescence; galR3 body fused to GalR1 C-terminus; O60755; inhibition, % at 3 µM; 360,000 compounds, 0.44% hits;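 active means inhibition above the screen-wide average plus 3 SD, cut at about 13% in these data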;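 further: forskolin and galanin both at EC90 stimulate the cells; cAMP rise reported by CNG channel membrane potential dye signal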
# Target sequence (O60755 1-299 limits assumed): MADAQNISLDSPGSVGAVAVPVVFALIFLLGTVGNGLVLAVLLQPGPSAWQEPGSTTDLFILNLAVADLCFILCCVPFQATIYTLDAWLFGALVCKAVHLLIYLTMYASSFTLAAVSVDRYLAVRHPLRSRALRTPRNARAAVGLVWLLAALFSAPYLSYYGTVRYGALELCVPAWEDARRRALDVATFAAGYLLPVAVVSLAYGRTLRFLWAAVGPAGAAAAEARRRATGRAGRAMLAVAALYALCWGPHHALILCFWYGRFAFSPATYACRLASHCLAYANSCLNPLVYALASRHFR
# OX1R antag-1 = blocks the human orexin 1 receptor; O43613; CHO/OX1R cells, Fluo-8 calcium fluorescence, orexin A; inhibition, % at 5 µM; 330,000 compounds, 0.43% hits; AID 434989;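 active means inhibition above its plate's threshold, mean inhibition of all tested compounds on the plate plus 3 SD, cut at about 37% in these data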
# CHO parental Ca = signal in parental CHO cells, OX1R antagonist counter-screen; parental CHO-K1, ATP-induced calcium, Fluo-8 fluorescence; 330,000 compounds, 0.63% hits; AID 463079; inhibition, % at 5.6 µM;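 active means inhibition above that plate's mean sample inhibition plus 3 SD, cut at about 26% in these data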
#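 Material: Parental CHO cells | Reagent: ATP | Compound dosing: Single nominal dose of 5.6 µM per compound | Detection: Intracellular calcium via Fluo-8 no-wash fluorescent dye | Read-out: % inhibition of ATP-induced calcium mobilization | Benchmarks: Low control ATP plus DMSO, high control DMSO only | Replicates: Singlicate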
# TAAR1 agonist = human TAAR1 agonism; CHO RD-HGA16 TAAR1, Fluo-8 calcium fluorescence; vehicle wells 0%, saturating PEA agonist 100%; activation, % at 3 µM; 360,000 compounds, 0.99% hits;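 active means activation above the mean activation of all test compounds in the run plus 3 SD, cut at about 38% in these data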
#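 System: CHO-derived RD-HGA16 cells with stable Gα16 and human TAAR1 / Times: 17-24 h plating, Fluo-8 75 min 37 °C, 30 min RT / Technique: calcium-sensitive Fluo-8 signal, excitation 470-495, emission 515-575 nm / Measure: % activation relative to PEA EC100 response / Benchmarks: DMSO and PEA EC100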
# OX1R antag-2 = antagonists of human orexin 1 receptor (OX1R) | inhibition, % at 6.6 µM | O43613 | OX1R-expressing cells, FRET antagonist read-out | 330,000 compounds, 1.8% hits | AID 485270; in the data active means inhibition mostly above about 38%, no sharp cut-off; inactive means mostly below about 40%
# Numbers stand for hits; i = inactive; nt = not tested or not shown. This is a sample that favours compounds with a hit; in the whole collection about 4.3% have one here.
SMILES,TAAR1 antag,GalR3 antagonist,OX1R antag-1,CHO parental Ca,TAAR1 agonist,OX1R antag-2
CC(Oc1ccc(Br)cc1)C(=O)Nc1nc(-c2ccccn2)cs1 (stereo not drawn),i,i,i,35,i,i
CCn1c2ccccc2c2cc(NC(=O)CSc3nnc(-c4ccc(OC)cc4)n3N)ccc21,i,i,i,i,i,50
O=[N+]([O-])c1cccc(C2NCC(c3ccccc3Cl)c3c2[nH]c2ccccc32)c1 (stereo not drawn),i,i,53,50,i,i
CCOC(=O)N1CCN(c2cc(NCCC(=O)O)c3c4c(onc24)-c2ccccc2C3=O)CC1,nt,nt,i,i,nt,73.5
O=C1CCc2cc(S(=O)(=O)Nc3ccccc3F)ccc2N1,i,i,i,i,i,i
Cc1ccc(SCCNC(=O)c2ccc(C)c(S(=O)(=O)Nc3ccccc3C)c2)cc1,i,i,i,i,i,48
COc1ccccc1NC(=O)c1ccc(NC(=O)COC(=O)c2cccnc2Cl)cc1,i,i,i,i,i,i
Cc1occc(=O)c1OC(=O)Nc1ccc(Cl)c(Cl)c1,i,i,i,70,i,i
COc1ccc(-n2c(Cc3ccccc3)nnc2SCc2ccc([N+](=O)[O-])cc2)cc1,i,i,i,i,i,i
CC(C)C[C@H]1CN(CCCC[C@H]2CNC(=O)C(=O)N2CCc2ccc(O)cc2)C(=O)C(=O)N1CCc1ccc(O)cc1,i,i,nt,nt,i,nt
CC1CCCC(NC(=S)Nc2ccc(SC(F)F)cc2)C1C (stereo not drawn),i,i,60.0,47.6,i,i
COc1ccc(Cl)cc1NC(=O)CN(c1ccccc1)S(=O)(=O)N(C)C,i,i,i,i,i,53
COC(=O)C1=C(C)N(C)C(=NCc2cccc(C(F)(F)F)c2)NC1c1ccc(F)cc1 (stereo not drawn),i,i,nt,nt,i,nt
COc1cc(-c2cc(C(=O)Nc3cc(S(=O)(=O)N4CCOCC4)ccc3C)c3ccccc3n2)cc(OC)c1OC,49,i,nt,nt,i,nt
CNc1nc(NCC2CCCCC2)c2sccc2n1,i,i,nt,nt,49,nt
CCCCN(C(=O)c1ccc(-n2nc(C)cc2C)cc1)c1c(N)n(CCC)c(=O)[nH]c1=O,i,i,nt,nt,i,nt
CCOC(=O)/C(C#N)=C1/C=CN(C)C(C)=N1,i,i,i,i,i,i
CN(CC(=O)Nc1ccccc1Cl)C(=O)COC(=O)c1ccc([N+](=O)[O-])s1,i,i,i,i,i,43
CS(=O)(=O)c1cc([N+](=O)[O-])c(Sc2nc3ccccc3[nH]2)c([N+](=O)[O-])c1,i,i,i,31.5,i,39.0
N#Cc1cccc(C(=O)C(=O)N2CCC(Cc3ccccc3)CC2)c1,i,i,nt,nt,i,nt
O=C(CSc1cccc[n+]1[O-])Nc1cc(Cl)ccc1[N+](=O)[O-],i,i,i,i,i,38
CN1C(=O)S/C(=C/c2cccnc2)C1=O,i,i,i,i,i,65
Cc1ccc(C(=O)Nc2cccc(-c3cn4ccccc4n3)c2)cc1,i,i,i,i,i,i
Cc1cc(S(=O)(=O)NC(=O)[C@H]2O[C@@H](n3ccc(=O)[nH]c3=O)[C@H](O)[C@@H]2O)ccc1Br,i,i,nt,nt,i,nt
O=C1C(=O)c2c(C(=O)c3ccccc3)coc2-c2ccccc21,i,i,i,i,i,53
SMILES,TAAR1 antag,GalR3 antagonist,OX1R antag-1,CHO parental Ca,TAAR1 agonist,OX1R antag-2
c1cc(-c2cc3nc(NCC4CC4)ccn3n2)ccc1OCCN1CCOCC1,i,i,nt,nt,i,nt
CCN(CC)CCNc1nc2c(c(=O)[nH]c(=O)n2C)n1CCCc1ccccc1,i,i,i,i,i,i
CC(C)N(C(=O)[C@H]1C[C@H](CC(=O)NCc2ccco2)C(=O)N2CCc3c([nH]c4ccc(Cl)cc34)[C@]12C)C(C)C,i,i,i,i,i,i
C[C@H]1CN([C@@H](C)CO)C(=O)c2cccc(NC(=O)c3nc4ccccc4s3)c2O[C@H]1CN(C)C(=O)Nc1ccc(F)cc1,55.3,i,i,i,i,i
CCC1Nc2ncnc(N3CCc4ccccc4C3)c2N(Cc2ccc(Cl)cc2)C1=O (stereo not drawn),i,i,i,i,39.6,i
CC1(C(=O)NCc2ccccc2)Oc2ccccc2NC1=O (stereo not drawn),i,i,i,i,i,i
COc1cc(CNn2c(C)n[nH]c2=S)cc(Cl)c1OCc1ccc(F)cc1,i,i,45,35,i,i
COc1ccc(CCNC(=O)c2ccccc2NC(=O)C2=C(C)OCCS2)c(OC)c1,i,i,i,i,i,64
O=C(CCCN1C(=O)/C(=C/c2ccc(F)cc2)SC1=S)NC1CCS(=O)(=O)C1 (stereo not drawn),i,i,i,82.3,i,i
O=C1NC[C@H](c2ccccc2)OC(=O)[C@@H](Cc2ccc(F)cc2)C/C=C\C[C@H]1CC(=O)N(CCO)Cc1ccccc1,81,i,i,i,49,56
O=Cc1c(Sc2ccccc2)nc2ccccn2c1=O,i,i,i,i,i,i
Cc1nnsc1C(=O)NC1CCCc2c1cnn2-c1cc(F)cc(F)c1 (stereo not drawn),i,i,i,i,i,i
O=C(CSc1nnc(-c2ccc(Cl)cc2)n1Cc1ccco1)Nc1ccc2c(c1)OCCO2,i,i,i,i,i,i
Cc1cc2nc(-c3ccc[nH]c3=O)n(Cc3ccc(F)cc3)c2cc1C,i,i,i,i,i,i
COC(=O)[C@]1(C)CCC[C@@]2(C)C3CC[C@]4(OC(C)=O)C[C@@]3(CCC21)CC4=O (stereo partly drawn),51.1,i,i,i,i,i
CC(CCc1ccc(O)cc1)NCCC(c1ccccc1)c1ccccc1 (stereo not drawn),i,i,i,i,i,i
Cc1cc(C(=O)Nc2cccc3c2O[C@H](CN(C)CC2CC2)[C@@H](C)CN([C@H](C)CO)C3=O)n(C)n1,i,i,i,i,43.0,i
Cc1nn(C(C)(C)C)c(OC(=O)c2ccc(Br)o2)c1Sc1ccccc1,i,i,i,i,i,38
CC(C)Nc1oc(-c2cccc3ccccc23)nc1C#N,i,i,i,i,i,i
Cc1cc(N2CCN(C(=O)c3cccs3)CC2)c(F)cc1[N+](=O)[O-],i,i,i,52,i,i
O=C1c2cccc3cccc(c23)C(=O)N1c1nncs1,i,i,i,i,i,75.1
CCc1cc(CNC(=O)c2ccc3nc(Cc4ccc(OC)c(OC)c4)oc3c2)on1,i,i,i,i,i,i
CCOc1cc(/C=C2\C(=O)NN(c3ccccc3)C2=O)cc([N+](=O)[O-])c1O,i,i,i,i,i,i
O=C(Nc1cccc(S(=O)(=O)N2CCCCC2)c1)C1CCCN1S(=O)(=O)c1ccccc1F (stereo not drawn),i,i,i,i,i,28
Cc1noc(C)c1C(=O)N1CCC1(C)C(=O)NS(=O)(=O)c1cccc(OC(F)F)c1 (stereo not drawn),i,i,nt,nt,i,nt
O=S1(=O)CC(N2CC=CC2)CN1Cc1ccccc1 (stereo not drawn),i,i,nt,nt,i,nt
C[C@H]1CN([C@@H](C)CO)C(=O)CCCn2nncc2CO[C@@H]1CN(C)Cc1ccncc1,i,i,nt,nt,i,nt
Cc1nn(CC(=O)NC2CCC(C)CC2)c(=O)c(C#N)c1C (stereo not drawn),i,i,i,i,i,44
